pEC50: −log10 of the molar value. One block for each compound: values may come before it.
Columns and labels:
CCRF-CEM = experiment: Cytotoxicity against human CEM cells by CellTiter 96 non-radioactive cell proliferation colorimetric assay; format: cell-based; details: ccrf-cem
Summary of the method: (§1)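 A CellTiter 96 colorimetric cell proliferation read-out was used in primary human PBM cells, CEM, Vero and HepG2 cells. CC50 is the concentration that inhibits cell growth by 50%.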

Vero = experiment: Cytotoxicity against African green monkey Vero cells by CellTiter 96 non-radioactive cell proliferation colorimetric assay; format: cell-based; details: chlorocebus sabaeus, vero; summary of the method: as §1
Hepatitis B virus [1] = experiment: Antiviral activity against HBV infected in human HepAD38 cells assessed as reduction in viral replication by RT-PCR method; format: functional, organism-based
Summary of the method: (§2)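 HBV DNA replication in HepAD38 cells was quantified by RT-PCR following an earlier published method, with data relative to the untreated control. EC50 (50% inhibition of HBV DNA replication) was derived by linear regression. Values are the mean ± SD of two or three replicates from 2 independent experiments.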

PBMC = experiment: Cytotoxicity against human PBMC by CellTiter 96 non-radioactive cell proliferation colorimetric assay; format: cell-based; summary of the method: as §1
HepG2 = experiment: Cytotoxicity against human HepG2 cells by CellTiter 96 non-radioactive cell proliferation colorimetric assay; format: cell-based; summary of the method: as §1
Hepatitis B virus [2] = experiment: Antiviral activity against HBV infected in human HepAD38 cells assessed as inhibition of viral replication at 10 uM by RT-PCR method relative to control; format: functional
Summary of the method: (§3)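 HBV DNA replication in HepAD38 cells was quantified by RT-PCR following an earlier published method. Each compound was tested at a single 10 μM concentration. Results are % inhibition ± SD relative to the untreated control.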

[3] = molecular target: Core antigen (Hepatitis B virus) (UniProt Q03732); experiment: Inhibition of capsid in HBV infected in human HepAD38 cells assessed as reduction in cccDNA formation by measuring reduction in HBe antigen secretion at 10 uM after 14 days by ELISA relative to control; format: cell-based
Chain of Core antigen (Hepatitis B virus) (Q03732 as listed by the source): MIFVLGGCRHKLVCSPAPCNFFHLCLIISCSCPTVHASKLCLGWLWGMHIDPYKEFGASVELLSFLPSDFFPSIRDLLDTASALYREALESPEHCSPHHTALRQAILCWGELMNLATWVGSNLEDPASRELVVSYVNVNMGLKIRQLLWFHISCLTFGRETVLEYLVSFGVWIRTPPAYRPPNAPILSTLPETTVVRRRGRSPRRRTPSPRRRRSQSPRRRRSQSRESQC
Summary of the method: (§4)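 HepAD38 cells, collagen-coated wells, DMEM/F12 with 10% heat-inactivated FBS. Tetracycline withdrawn 7 days to allow DNA synthesis and cccDNA formation; at day 7 tetracycline (0.3 μg/ml) plus compound re-added. Compound at 10 μM or 0.001–10 μM, medium and compound replenished every 5 days. Day-14 supernatant HBeAg by ELISA; EC50 by linear regression.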

[4] = molecular target: Core antigen (Hepatitis B virus) (UniProt Q03732); experiment: (§5) Inhibition of capsid in HBV infected in human HepAD38 cells assessed as reduction in tetracycline-induced cccDNA formation by measuring reduction in HBe antigen secretion after 14 days by ELISA; format: cell-based; summary of the method: as §4
Core antigen = Core antigen (Hepatitis B virus, UniProt Q03732); experiment: as §5; format: cell-based; summary of the method: as §4
Chain of Core antigen (Q03732 whole entry): as the sequence (Q03732 as listed by the source) above

Hepatitis B virus [5] = experiment: Antiviral activity against HBV infected in human HepAD38 cells assessed as reduction in extracellular viral DNA level by RT-PCR method; format: functional, organism-based; summary of the method: as §2
Hepatitis B virus [6] = experiment: Antiviral activity against HBV infected in human HepAD38 cells assessed as reduction in extracellular viral DNA level at 10 uM by RT-PCR method relative to control; format: functional; set-up: scale not given: the % may be the effect or the level left; summary of the method: as §3
Hepatitis B virus [7] = experiment: Antiviral activity against HBV infected in human HepAD38 cells assessed as reduction in intracellular viral DNA level by RT-PCR method; format: functional, organism-based; summary of the method: as §2
Hepatitis B virus [8] = experiment: Antiviral activity against HBV infected in human HepAD38 cells assessed as reduction in intracellular viral DNA level at 10 uM by RT-PCR method relative to control; format: functional; set-up: scale not given: the % may be the effect or the level left
Summary of the method: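 HepAD38 cells; intracellular HBV DNA quantified by RT-PCR, expressed relative to untreated control; single-point inhibition given as percent at 10 μM, mean ± SD of two or three replicates from 2 independent experiments.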

SMILES: O=C(Nc1ccc(F)c(F)c1)c1cc(S(=O)(=O)NS(=O)(=O)c2ccc(F)c(F)c2)ccc1F
CC50 (CCRF-CEM): > 100 µM
CC50 (Vero): > 100 µM
pEC50 (Hepatitis B virus [1]): < 5.00
CC50 (PBMC): > 100 µM
CC50 (HepG2): > 100 µM

SMILES: O=C(Nc1ccc(F)c(F)c1)c1cc(S(=O)(=O)NS(=O)(=O)C2CC2)ccc1F
CC50 (CCRF-CEM): > 100 µM
CC50 (Vero): > 100 µM
pEC50 (Hepatitis B virus [1]): < 5.00
CC50 (PBMC): > 100 µM
CC50 (HepG2): > 100 µM

SMILES: O=C(Nc1ccc(F)c(F)c1)c1cc(S(=O)(=O)N2CCC(F)(F)C2)ccc1F
CC50 (CCRF-CEM): 4.8 µM
CC50 (Vero): 21.3 µM
pEC50 (Hepatitis B virus [1]): 5.17
EC90 (Hepatitis B virus [1]): > 10 µM
inhibition at 10 µM (Hepatitis B virus [2]): 83%
CC50 (PBMC): > 100 µM
CC50 (HepG2): > 100 µM

SMILES: O=C(Nc1cc(S(=O)(=O)NC2CCCC2)ccc1F)c1ccc(F)c(F)c1
CC50 (CCRF-CEM): 13.6 µM
CC50 (Vero): 87.5 µM
pEC50 (Hepatitis B virus [1]): ≤ 5.00
CC50 (PBMC): 81 µM
CC50 (HepG2): > 100 µM

SMILES: CCOC(=O)[C@H](CC(C)C)NS(=O)(=O)c1ccc(F)c(C(=O)Nc2ccc(F)c(F)c2)c1
CC50 (CCRF-CEM): 10.8 µM
CC50 (Vero): 39.1 µM
pEC50 (Hepatitis B virus [1]): < 5.00
CC50 (PBMC): 58.1 µM
CC50 (HepG2): > 100 µM

SMILES: O=C(Nc1ccc(F)c(F)c1)c1cc(NS(=O)(=O)C2CCCCC2)ccc1F
inhibition [3]: 67%
CC50 (CCRF-CEM): 74.5 µM
CC50 (Vero): 6.4 µM
pEC50 (Hepatitis B virus [1]): 5.43
EC90 (Hepatitis B virus [1]): ≥ 10 µM
CC50 (PBMC): > 100 µM
CC50 (HepG2): 80.4 µM
EC90 [4]: > 10 µM
pEC50 (Core antigen): 5.01
pEC50 (Hepatitis B virus [5]): 5.43
EC90 (Hepatitis B virus [5]): ≥ 10 µM
Activity (Hepatitis B virus [6]): 86%
pEC50 (Hepatitis B virus [7]): > 7.00
EC90 (Hepatitis B virus [7]): 7.9 µM
Activity (Hepatitis B virus [8]): 63%

SMILES: CC(C)OC(=O)[C@H](C)NS(=O)(=O)c1ccc(F)c(C(=O)Nc2ccc(F)c(F)c2)c1
CC50 (CCRF-CEM): 31.1 µM
CC50 (Vero): 13.1 µM
pEC50 (Hepatitis B virus [1]): < 5.00
CC50 (PBMC): > 100 µM
CC50 (HepG2): 45.5 µM

SMILES: COC(=O)[C@H](Cc1ccccc1)NS(=O)(=O)c1ccc(F)c(C(=O)Nc2ccc(F)c(F)c2)c1
CC50 (CCRF-CEM): 31.6 µM
CC50 (Vero): > 100 µM
pEC50 (Hepatitis B virus [1]): < 5.00
CC50 (PBMC): > 100 µM
CC50 (HepG2): 76.8 µM

SMILES: O=C(Nc1ccc(F)c(F)c1)c1cc(S(=O)(=O)N2CCC(F)(F)CC2)ccc1F
CC50 (CCRF-CEM): 10.3 µM
CC50 (Vero): > 100 µM
pEC50 (Hepatitis B virus [1]): 5.35
EC90 (Hepatitis B virus [1]): 9.4 µM
CC50 (PBMC): > 100 µM
CC50 (HepG2): > 100 µM

SMILES: C=C1[C@H](CO)[C@@H](O)C[C@@H]1n1cnc2c(=O)[nH]c(N)nc21.O
inhibition [3]: < 1%
pEC50 (Core antigen): < 5.00
pEC50 (Hepatitis B virus [5]): 9.15
EC90 (Hepatitis B virus [5]): 0.1 µM
pEC50 (Hepatitis B virus [7]): ≥ 10.00
EC90 (Hepatitis B virus [7]): 0.009 µM
Activity (Hepatitis B virus [8]): 53%

Further lines, with some results ahead:

pEC50 (Hepatitis B virus [1]): < 5.00
SMILES: CN(C1CCCC1)S(=O)(=O)c1ccc2c(c1)C(=O)N(c1ccc(F)c(F)c1)CC2
CC50 (CCRF-CEM): 36 µM
CC50 (Vero): > 100 µM
CC50 (PBMC): 71.2 µM
CC50 (HepG2): > 100 µM

pEC50 (Hepatitis B virus [1]): < 5.00
SMILES: O=C(NC1(c2ccc(F)c(F)c2)CC1)c1cc(S(=O)(=O)NC2CCCC2)ccc1F
CC50 (CCRF-CEM): > 100 µM
CC50 (Vero): 12.7 µM
CC50 (PBMC): > 100 µM
CC50 (HepG2): > 100 µM

pEC50 (Hepatitis B virus [1]): < 5.00
SMILES: O=C(Nc1ccc(F)c(F)c1)c1cc(S(=O)(=O)N2CCCC2=O)ccc1F
CC50 (CCRF-CEM): 37.8 µM
CC50 (Vero): 39.6 µM
CC50 (PBMC): > 100 µM
CC50 (HepG2): > 100 µM

pEC50 (Hepatitis B virus [1]): < 5.00
SMILES: CN(C1CCCC1)S(=O)(=O)c1ccc2c(c1)C(=O)N(c1ccc(F)c(F)c1)CCC2
CC50 (CCRF-CEM): > 100 µM
CC50 (Vero): > 100 µM
CC50 (PBMC): > 100 µM
CC50 (HepG2): > 100 µM

pEC50 (Hepatitis B virus [1]): < 5.00
SMILES: O=C1c2cc(S(=O)(=O)NC3CCCC3)ccc2CCN1c1ccc(F)c(F)c1
CC50 (CCRF-CEM): > 100 µM
CC50 (Vero): > 100 µM
CC50 (PBMC): > 100 µM
CC50 (HepG2): > 100 µM
